Assay results reported in ChEMBL document CHEMBL3044755, “5-Methyl-1,2,3-thiadiazoles synthesized via ugi reaction and their fungicidal and antiviral activities” (J Agric Food Chem, 2010).

How the values were obtained:
[1] = system: Botryosphaeria berengeriana; assay: Fungicidal activity against Botryosphaeria berengeriana at 50 ug/ml by growth inhibition method; type: functional; conditions: read-out: GI
Summary of the method: (§1)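 Mycelial growth inhibition on potato dextrose agar. The panel covered Alternaria solani, Botrytis cinerea, Cercospora arachidicola, C. beticola, Colletotrichum lagenarium, Fusarium oxysporum, Gibberella zeae, Puccinia triticina, Phytophthora infestans, Physalospora piricola, Pellicularia sasakii and Rhizoctonia solani.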

Tobacco mosaic virus [2] = assay: In vitro antiviral activity against Tobacco mosaic virus (TMV) infected tobacco leaves at 500 ug/ml; type: functional
Botrytis cinerea = assay: Fungicidal activity against Botryotinia fuckeliana at 50 ug/ml by growth inhibition method; type: functional; conditions: read-out: GI; summary of the method: as §1
Mycosphaerella arachidis = assay: Fungicidal activity against Mycosphaerella arachidis at 50 ug/ml by growth inhibition method; type: functional; conditions: read-out: GI; summary of the method: as §1
Alternaria solani = assay: Fungicidal activity against Alternaria solani at 50 ug/ml by growth inhibition method; type: functional; conditions: read-out: GI; summary of the method: as §1
Tobacco mosaic virus [3] = assay: In vitro antiviral activity against Tobacco mosaic virus (TMV) infected tobacco leaves at 200 ug/ml; type: functional
Fusarium oxysporum = assay: Fungicidal activity against Fusarium oxysporum at 50 ug/ml by growth inhibition method; type: functional; conditions: read-out: GI; summary of the method: as §1
Colletotrichum lagenaria = assay: Fungicidal activity against Colletotrichum lagenaria at 50 ug/ml by growth inhibition method; type: functional; conditions: read-out: GI; summary of the method: as §1
Thanatephorus cucumeris = assay: Fungicidal activity against Thanatephorus cucumeris at 50 ug/ml by growth inhibition method; type: functional; conditions: read-out: GI; summary of the method: as §1
Phytophthora infestans = assay: Fungicidal activity against Phytophthora infestans at 50 ug/ml by growth inhibition method; type: functional; conditions: read-out: GI; summary of the method: as §1
Cercospora beticola = assay: Fungicidal activity against Cercospora beticola at 50 ug/ml by growth inhibition method; type: functional; conditions: read-out: GI; summary of the method: as §1
Fusarium graminearum = assay: Fungicidal activity against Fusarium graminearum at 50 ug/ml by growth inhibition method; type: functional; conditions: read-out: GI; summary of the method: as §1
Tobacco mosaic virus [4] = assay: In vivo antiviral activity against Tobacco mosaic virus (TMV) infected tobacco leaves assessed as inactivation effect at 500 ug/ml co-treated with virus for 30 min before inoculation onto leaves measured at 2-3 days after viral challenge; type: functional
Summary of the method: (§2)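 TMV (5.88 10-2 μg/mL) mixed with equal volume of compound solution for 30 min, then rubbed onto upper three leaves of six-leaf tobacco; solvent on lower three leaves as control. Lesions counted 2-3 days later, three repetitions. Inhibition (%) = (CK − A)/CK × 100 from mean lesion counts.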

Tobacco mosaic virus [5] = assay: In vivo antiviral activity against Tobacco mosaic virus (TMV) infected tobacco leaves assessed as inactivation effect at 100 ug/ml co-treated with virus for 30 min before inoculation onto leaves measured at 2-3 days after viral challenge; type: functional; summary of the method: as §2
Tobacco mosaic virus [6] = assay: In vivo antiviral activity against Tobacco mosaic virus (TMV) infected tobacco leaves assessed as protective effect at 100 ug/ml treated 12 hr before viral inoculation measured at 2-3 days after viral challenge; type: functional
Summary of the method: (§3)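 Six-leaf tobacco; compound solution smeared over whole leaves, dried in greenhouse, then after 12 h TMV (5.88 10-2 μg/mL) rubbed onto upper three leaves, with solvent on lower three leaves as control. Local lesions counted 2-3 days post-inoculation, three repetitions. Inhibition (%) = (CK − A)/CK × 100 from mean lesion numbers.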

Tobacco mosaic virus [7] = assay: In vitro antiviral activity against Tobacco mosaic virus (TMV) infected tobacco leaves at 100 ug/ml; type: functional
Tobacco mosaic virus [8] = assay: In vivo antiviral activity against Tobacco mosaic virus (TMV) infected tobacco leaves assessed as protective effect at 500 ug/ml treated 12 hr before viral inoculation measured at 2-3 days after viral challenge; type: functional; summary of the method: as §3
Nicotiana tabacum [9] = assay: Induction of systemic acquired resistance activity in TMV infected-Nicotiana tabacum (tobacco) leaves at 100 ug/ml; type: functional
Summary of the method: (§4)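 Tobacco/TMV system used for systemic acquired resistance induction. Inhibition ratio calculated from mean lesion numbers on inoculated leaves relative to corresponding control. Tiadinil and ribavirin run as controls.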

Nicotiana tabacum [10] = assay: Phytotoxicity against Nicotiana tabacum (tobacco) plant; type: organism-based; conditions: in vivo
Nicotiana tabacum [11] = assay: Induction of systemic acquired resistance activity in TMV infected-Nicotiana tabacum (tobacco) leaves at 50 ug/ml; type: functional; summary of the method: as §4

Structure (SMILES) | inhibition of growth at 50 µg/mL [1] | inhibition at 500 µg/mL (Tobacco mosaic virus [2]) | inhibition of growth at 50 µg/mL (Botrytis cinerea) | inhibition of growth at 50 µg/mL (Mycosphaerella arachidis) | inhibition of growth at 50 µg/mL (Alternaria solani) | inhibition at 200 µg/mL (Tobacco mosaic virus [3]) | inhibition of growth at 50 µg/mL (Fusarium oxysporum) | inhibition of growth at 50 µg/mL (Colletotrichum lagenaria) | inhibition of growth at 50 µg/mL (Thanatephorus cucumeris) | inhibition of growth at 50 µg/mL (Phytophthora infestans) | inhibition of growth at 50 µg/mL (Cercospora beticola) | inhibition of growth at 50 µg/mL (Fusarium graminearum) | Activity (Tobacco mosaic virus [4]) | Activity (Tobacco mosaic virus [5]) | Activity (Tobacco mosaic virus [6]) | inhibition at 100 µg/mL (Tobacco mosaic virus [7]) | Activity (Tobacco mosaic virus [8]) | Activity (Nicotiana tabacum [9]) | Activity (Nicotiana tabacum [10]) | Activity (Nicotiana tabacum [11])
Cc1ccc(N(C(=O)c2nnsc2C)C(C(=O)NC(C)C)c2cccc(C(F)(F)F)c2)cc1Cl (configuration not stated) | 44% | 41% | 76% | 13% | 37% | 17% | 14% | 17% | 26% | 0% | 25% | 50% |  |  |  |  |  |  |  | 
Cc1ccc(C(C(=O)NC(C)C)N(C(=O)c2nnsc2C)c2ccc(C)c(Cl)c2)cc1 (configuration not stated) | 37% | 21% | 79% | 33% | 34% | 11% | 19% | 11% | 60% | 0% | 9% | 0% |  |  |  |  |  |  |  | 
Cc1ccc(N(C(=O)c2nnsc2C)C(C(=O)NC(C)C)c2ccccc2Cl)cc1Cl (configuration not stated) | 27% | 8% | 76% | 21% | 49% | 3% | 23% | 13% | 72% | 23% | 25% | 23% |  |  |  |  |  |  |  | 
NC(=O)c1ncn([C@@H]2O[C@H](CO)[C@@H](O)[C@H]2O)n1 [RIBAVIRIN] |  | 32% |  |  |  |  |  |  |  |  |  |  | 59% | 46% | 30% | 20% | 59% | 28% | Non-toxic | 31%
Cc1ccc(N(C(=O)c2nnsc2C)C(C(=O)NC(C)C)c2ccc(O)cc2)cc1Cl (configuration not stated) | 36% | 4% | 76% | 17% | 37% | 0% | 23% | 10% | 65% | 23% | 17% | 20% | 64% | 50% | 8% |  | 36% | 41% | Non-toxic | 23%
Cc1ccc(N(C(=O)c2nnsc2C)C(C(=O)NC(C)C)c2ccc(Cl)cc2)cc1Cl (configuration not stated) | 47% | 32% | 76% | 21% | 37% | 25% | 26% | 7% | 60% | 19% | 9% | 4% |  |  |  |  |  |  |  | 
Cc1ccc(N(C(=O)c2nnsc2C)C(C(=O)NC(C)C)c2ccc(C(F)(F)F)cc2)cc1Cl (configuration not stated) | 11% | 34% | 70% | 25% | 35% | 32% | 12% | 7% | 56% | 0% | 17% | 67% |  |  |  |  |  |  |  | 
Cc1ccc(N(C(=O)c2nnsc2C)C(C(=O)NC(C)C)c2ccccc2C(F)(F)F)cc1Cl (configuration not stated) | 43% | 16% | 70% | 18% | 36% | 29% | 10% | 17% | 57% | 13% | 23% | 24% |  |  |  |  |  |  |  | 
Cc1ccc(N(C(=O)c2nnsc2C)C(C(=O)NC(C)C)c2cccc(Cl)c2)cc1Cl (configuration not stated) | 40% | 9% | 76% | 8% | 37% | 6% | 26% | 14% | 62% | 14% | 9% | 4% |  |  |  |  |  |  |  | 
Cc1ccc(N(C(=O)c2nnsc2C)C(C(=O)NC(C)C)c2cccc(F)c2)cc1Cl (configuration not stated) | 38% | 18% | 78% | 21% | 42% |  | 19% | 10% | 69% | 18% | 33% | 23% |  |  |  | 34% |  |  |  | 
Cc1ccc(N(C(=O)c2nnsc2C)C(C(=O)NC(C)C)c2ccc([N+](=O)[O-])cc2)cc1Cl (configuration not stated) | 33% | 19% | 79% | 17% | 39% | 14% | 23% | 4% | 60% | 21% | 9% | 4% |  |  |  |  |  |  |  | 
Cc1ccc(N(C(=O)c2nnsc2C)C(C(=O)NC(C)C)c2cccc([N+](=O)[O-])c2)cc1Cl (configuration not stated) | 45% | 34% | 78% | 9% | 33% |  | 12% | 10% | 52% | 26% | 46% | 33% |  |  |  | 28% |  |  |  | 
Cc1ccc(N(C(=O)c2nnsc2C)C(C(=O)NC(C)C)c2cccc(O)c2)cc1Cl (configuration not stated) | 45% | 24% | 73% | 14% | 33% |  | 30% | 13% | 59% | 30% | 23% | 15% |  |  |  | 13% |  |  |  | 
Cc1ccc(N(C(=O)c2nnsc2C)C(C(=O)NC(C)C)c2ccc(F)cc2)cc1Cl (configuration not stated) | 36% | 19% | 70% | 13% | 42% | 14% | 14% | 17% | 63% | 5% | 25% | 27% |  |  |  |  |  |  |  | 
